Assay results taken from paper PMC10583827 (RSC Medicinal Chemistry, 2023).
Several values for one entry are separate records, joined by “and”; a condition that tells them apart may be missing. Equal entries are not always repeated. Entries after “also recorded” stand apart in the source; their conditions may differ.

How the values were obtained:
Cyclic voltammetry = type: physicochemical; details: acetonitrile; for ipa/ipc, ratio of anodic to cathodic current / ΔEp, wave potential separation (Epa − Epc): scan rate 100 mV s−1; for E1/2, half wave potential (E1/2 = (Epa + Epc)/2) / Epa, anodic wave potential / Epc, cathodic wave potential: scan rate 100 mV s−1, V vs. Ag/AgCl
Procedure, shortened: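 Test compound at 0.5 mM in anhydrous acetonitrile with 0.1 M […] as background electrolyte. Three-electrode cell: glassy carbon working, Pt wire counter, Ag/AgCl reference. Scanned from −1.7 to +1.0 V at 100 mV s−1 with a 20 mV E step, 6 cycles per compound, at 25 °C. Half-wave potentials were taken from the voltammograms.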

[1] = Host macrophage cytotoxicity, resazurin assay; type: cell-based; details: human, PMA-differentiated THP-1 cells (macrophages)
[2] = system: L. donovani strain 9515 amastigotes; experiment: Intramacrophage antileishmanial assay; type: cell-based, Leishmania donovani; details: antimonial-resistant L. donovani; activity retained 72 hours post lysis
Vero cells = experiment: General/basal cytotoxicity, resazurin assay
[3] = system: L. major strain IR173 amastigotes; experiment: Intramacrophage antileishmanial assay; type: cell-based, Leishmania major; details: activity retained 72 hours post macrophage lysis
[4] = historical data ref 35; cited from earlier work

Row | ipa/ipc, ratio of anodic to cathodic current (Cyclic voltammetry) | ΔEp, wave potential separation (Epa − Epc) (Cyclic voltammetry) | E1/2, half wave potential (E1/2 = (Epa + Epc)/2) (Cyclic voltammetry) | Epa, anodic wave potential (Cyclic voltammetry) | Epc, cathodic wave potential (Cyclic voltammetry) | SMILES | IC50 at 72 h [1] | Cidal anti-amastigote activity against L. donovani [2] | Toxicity to mammalian cells, class in words (Vero cells) | Cidal anti-amastigote activity against L. major [3] | E1/2, half wave potential [4]
1 | 1.016 | 0.24 V | −0.88 V | −0.76 V | −1.00 V | O=[N+]([O-])c1ccc(/C=N/N=C/c2ccccc2)o1 [1a, (1E,2E)-1-Benzylidene-2-[(5-nitrofuran-2-yl)methylene]hydrazine] | > 100 µM |  |  |  | 
2 | 1.032 | 0.22 V | −0.95 V | −0.84 V | −1.06 V | O=[N+]([O-])c1ccc(/C=N/N=C/c2ccccc2)s1 [1b, (1E,2E)-1-Benzylidene-2-[(5-nitrothiophen-2-yl)methylene]hydrazine] | > 100 µM | cidal | moderate toxicity |  | 
3 | 0.990 | 0.28 V | −0.92 V | −0.78 V | −1.06 V | O=[N+]([O-])c1ccc(/C=N/N=C/c2ccc(F)cc2)o1 [2a, (1E,2E)-1-(4-Fluorobenzylidene)-2-[(5-nitrofuran-2-yl)methylene]hydrazine] |  |  |  | cidal | 
4 | 1.022 | 0.22 V | −0.89 V | −0.78 V | −1.00 V | O=[N+]([O-])c1ccc(/C=N/N=C/c2ccc(F)cc2)s1 [2b, (1E,2E)-1-(4-Fluorobenzylidene)-2-[(5-nitrothiophen-2-yl)methylene]hydrazine] | > 100 µM |  | low toxicity |  | 
5 | 0.967 | 0.28 V | −0.94 V | −0.80 V | −1.08 V | O=[N+]([O-])c1ccc(/C=N/N=C/c2ccc(Cl)cc2)o1 [3a, (1E,2E)-1-(4-Chlorobenzylidene)-2-[(5-nitrofuran-2-yl)methylene]hydrazine] | > 100 µM |  | low toxicity; also recorded: non-toxic | cidal | 
6 | 0.889 | 0.22 V | −0.85 V | −0.74 V | −0.96 V | O=[N+]([O-])c1ccc(/C=N/N=C/c2ccc(Cl)cc2)s1 [3b, (1E,2E)-1-(4-Chlorobenzylidene)-2-[(5-nitrothiophen-2-yl)methylene]hydrazine] |  |  |  |  | 
7 | 0.891 | 0.26 V | −0.93 V | −0.80 V | −1.06 V | O=[N+]([O-])c1ccc(/C=N/N=C/c2ccc(Br)cc2)o1 [4a, (1E,2E)-1-(4-Bromobenzylidene)-2-[(5-nitrofuran-2-yl)methylene]hydrazine] | > 100 µM | cidal | low toxicity; also recorded: non-toxic | cidal | 
8 | 0.961 | 0.24 V | −0.92 V | −0.80 V | −1.04 V | O=[N+]([O-])c1ccc(/C=N/N=C/c2ccc(Br)cc2)s1 [4b, (1E,2E)-1-(4-Bromobenzylidene)-2-[(5-nitrothiophen-2-yl)methylene]hydrazine] |  |  |  |  | 
9 | 1.007 | 0.24 V | −0.94 V | −0.82 V | −1.06 V | Cc1ccc(/C=N/N=C/c2ccc([N+](=O)[O-])o2)cc1 [5a, (1E,2E)-1-(4-Methylbenzylidene)-2-[(5-nitrofuran-2-yl)methylene]hydrazine] | > 100 µM |  | low toxicity |  | 
10 | 1.000 | 0.24 V | −0.90 V | −0.78 V | −1.02 V | Cc1ccc(/C=N/N=C/c2ccc([N+](=O)[O-])s2)cc1 [5b, (1E,2E)-1-(4-Methylbenzylidene)-2-[(5-nitrothiophen-2-yl)methylene]hydrazine] |  |  |  |  | 
11 | 0.965 | 0.34 V | −0.85 V | −0.68 V | −1.02 V | COc1ccc(/C=N/N=C/c2ccc([N+](=O)[O-])o2)cc1 [6a, (1E,2E)-1-(4-Methoxybenzylidene)-2-[(5-nitrofuran-2-yl)methylene]hydrazine] | > 100 µM | cidal |  |  | 
12 | 0.990 | 0.24 V | −0.92 V | −0.80 V | −1.04 V | COc1ccc(/C=N/N=C/c2ccc([N+](=O)[O-])s2)cc1 [6b, (1E,2E)-1-(4-Methoxybenzylidene)-2-[(5-nitrothiophen-2-yl)methylene]hydrazine] |  |  |  |  | 
13 |  | 0.26 V | −0.91 V | −0.78 V | −1.04 V | O=[N+]([O-])c1ccc(/C=N/N=C/c2ccc(OCc3ccccc3)cc2)o1 [7a, (1E,2E)-1-[4-(Benzyloxy)benzylidene]-2-[(5-nitrofuran-2-yl)methylene]hydrazine] | > 100 µM |  | low toxicity |  | 
14 |  |  |  |  |  | O=[N+]([O-])c1ccc(/C=N/N=C/c2ccc(OCc3ccccc3)cc2)s1 [7b, (1E,2E)-1-[4-(Benzyloxy)benzylidene]-2-[(5-nitrothiophen-2-yl)methylene]hydrazine] | > 100 µM |  | low toxicity |  | 
15 | 0.943 | 0.26 V | −0.95 V | −0.82 V | −1.08 V | O=[N+]([O-])c1ccc(/C=N/N=C/c2ccc(O)cc2)o1 [8a, 4-{(E)-{(E)-[(5-Nitrofuran-2-yl)methylene]hydrazono}methyl}phenol] |  |  |  |  | 
16 | 1.002 | 0.24 V | −0.94 V | −0.82 V | −1.06 V | O=[N+]([O-])c1ccc(/C=N/N=C/c2ccc(O)cc2)s1 [8b, 4-(E)-(E)-[(5-Nitrothiophen-2-yl)methylene]hydrazonomethylphenol] |  | cidal | moderate toxicity |  | 
17 | 0.963 | 0.22 V | −0.95 V | −0.84 V | −1.06 V | O=[N+]([O-])c1ccc(/C=N/N=C/c2ccc([N+](=O)[O-])o2)cc1 [9a, (1E,2E)-1-(4-Nitrobenzylidene)-2-[(5-nitrofuran-2-yl)methylene]hydrazine] |  | cidal |  | cidal | 
18 | 0.951 | 0.24 V | −0.94 V | −0.82 V | −1.06 V | O=[N+]([O-])c1ccc(/C=N/N=C/c2ccc([N+](=O)[O-])s2)cc1 [9b, (1E,2E)-1-(4-Nitrobenzylidene)-2-[(5-nitrothiophen-2-yl)methylene]hydrazine] |  |  |  |  | 
19 |  |  |  |  |  | O=C(Cn1ccnc1[N+](=O)[O-])NCc1ccccc1 [Bzn, benznidazole, reference compound] | > 100 µM |  |  |  | 
20 | 0.967 | 0.28 V | −0.88 V | −0.74 V | −1.02 V | O=Cc1ccc([N+](=O)[O-])o1 [NFA, 5-nitro-2-furaldehyde, reference compound] |  |  |  |  | 
21 |  |  |  |  |  | NC(=O)N/N=C/c1ccc([N+](=O)[O-])o1 [NFZ, nitrofurazone, reference compound] | > 100 µM |  |  |  | 
22 | 0.755 | 0.20 V | −0.96 V | −0.86 V | −1.06 V | O=Cc1ccc([N+](=O)[O-])s1 [NTA, 5-nitrothiophene-2-carboxaldehyde, reference compound] |  |  |  |  | 
23 |  |  |  |  |  | CC1CS(=O)(=O)CCN1/N=C/c1ccc([N+](=O)[O-])o1 (stereo not drawn) [NTX, Nifurtimox] |  |  |  |  | −0.88 V and −0.88 ^g V
